How the values were obtained:
Homo sapiens = species: Homo sapiens; test: Ability to inhibit complement-mediated erythrocyte lysis (hemolysis) in human serum; type: functional, organism-based
In short: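 Antibody-sensitized sheep erythrocytes incubated with compound and diluted human serum, 60 min at 37 °C. Cells pelleted by centrifugation; released hemoglobin read at 410 nm in supernatant. Each sample paired with a serum-free control for complement-independent lysis, which was subtracted. Fractional inhibition taken relative to the no-compound sample.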

Oryctolagus cuniculus = species: Oryctolagus cuniculus; test: Ability to inhibit lysis of rabbit erythrocytes by the alternative complement pathway was determined; type: functional, organism-based
In short: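 Alternative-pathway hemolysis of rabbit erythrocytes. Cells incubated with compound and human serum for 60 min at 37 °C. Supernatant hemoglobin read at 410 nm after centrifugation. Serum-free background was subtracted and inhibition taken relative to the no-compound sample.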

[1] = Inhibitory activity against proteolytic release of C3a in activated human serum was determined; type: functional
In short: (§1)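 Human serum (73% of final volume) equilibrated with a range of compound concentrations dissolved in 0.10 M HEPES, 0.15 M NaCl, pH 7.4. Serum then activated with heat-aggregated IgG, and C5a[desArg] and C3a[desArg] quantified. Fractional inhibition taken relative to the no-compound sample and to the background level without aggregated IgG. n = 3 (one compound n = 2).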

[2] = Inhibitory activity against proteolytic release of C5a in activated human serum was determined; type: functional; in short: as §1

Row | Compound | IC50 (Homo sapiens) [mM] | IC50 (Oryctolagus cuniculus) [mM] | IC50 [1] [mM] | IC50 [2] [mM]
1 | COc1cc(C(=O)O)cc2c1CC1(CCCCC1)O2 | 0.53 | 2.2 |  | 
2 | COc1ccc(C=O)c2c1CC1(CCCCC1)O2 |  |  | 13 | 8
3 | COc1cc(C(=O)O)cc(O)c1CC1=CCCCC1 | 0.82 | 3.5 |  | 
4 | O=C(O)c1ccccc1O [SALICYLIC ACID] |  |  |  | 21
5 | COc1cc(C=O)c(C(=O)O)c2c1CC1(CCCCC1)O2 | 1.7 | 1.9 |  | 
6 | O=C(O)c1ccc(O)cc1O [2,4-DIHYDROXYBENZOIC ACID] |  |  |  | 22
7 | O=C(O)c1cc(O)c2c(c1)OC1(CCCCC1)C2 | 1.5 | 3.8 |  | 
8 | COc1cc2c(c3c1CC1(CCCCC1)O3)C(=O)OC2 |  |  | 0.7 | 1.3
9 | COc1cc(C(=O)O)c(C(=O)O)c2c1CC1(CCCCC1)O2 | 0.8 | 1.2 |  | 
10 | C[C@@H]1CCC2C(C)(C)[C@H](O)[C@H](O)C[C@]2(C)C12Cc1c(O)cc(C(=O)O)c(C=O)c1O2 (stereo partly drawn) | 0.57 | 0.33 |  | 3
11 | O=C(O)c1ccc(O)c2c1OC1(CCCCC1)C2 | 3 |  |  | 
12 | COc1ccc(C(=O)O)c(O)c1CC1=CCCCC1 | 2.1 |  |  | 
13 | COc1cc(C(=O)O)c(C=O)c2c1CC1(CCCCC1)O2 | 0.16 | 0.73 |  | 0.5
14 | COc1ccc(C(=O)O)c2c1CC1(CCCCC1)O2 | 1.3 | 2.2 | 22 | 5
